The values below come from PubChem BioAssay.

A number with no mark means an inactive call. Records with an inconclusive call do not appear. The source made the active and inactive calls.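 Rule for the calls, unless noted: active = RAM network inhibition above 8.4% in each of two replicates, 3 SD over the compound average; inconclusive = above 8.4% inhibition in only one replicate; inactive = 8.4% inhibition or less in each replicate.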

The nature of test [1]: OD615 S. cerevisiae growth inhibition, permissive medium, pilot counter-assay, permissive growth control for S. cerevisiae lifespan shortening project (AID 705;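 active = growth inhibition above 25% in both replicates, a cutoff set 3 SD above the mean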). As to conditions: OD615, 24 h, at 10 µM, stronger effect = higher value. A digest of the protocol:
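Material: engineered DeaD yeast; compound dosing: one dose 10 µM, DMSO 0.25% final; measure: yeast growth inhibition indicated by reduced 24 h OD615; detection: OD615 turbidity read; incubation: cells pre-grown 4 h, then 24 h compound exposure, 30 °C humidified; medium: permissive synthetic complete medium with raffinose and galactose carbon sources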

Test [2] is described as follows: Restrictive medium S. cerevisiae growth inhibition, OD615, pilot screen of yeast lifespan reduction project, restrictive growth control (AID 706;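 active = growth inhibition above a set limit, 3 SD over mean compound inhibition, in both replicates, cut at about 43% in these data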;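 note: modified DeaD lifespan yeast strain shifted to restrictive glucose medium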). As to conditions: OD615, 48 h, at 10 µM, stronger effect = higher value. Put shortly: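 material = engineered S. cerevisiae DeaD strain | medium = glucose-based CSMM-D restrictive medium | times = 4 h pre-incubation, 48 h exposure at 30 °C | technique = OD615 absorbance reading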

Test [3] is described as follows: viability gain of MRP-1-high H69AR cells under doxorubicin, pilot screen, MRP-1 activator project, CellTiter-Glo, duplicate (AID 807;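 active = viability increase at or above a cutoff of the median across tested compounds plus 3 SD, cut at about 8.5% in these data, passing the limit was not always enough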;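 note: compound pretreatment 18-22 h then 72 h combined with doxorubicin; 0% = doxorubicin alone and 100% = vehicle without doxorubicin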). As to conditions: H69AR viability with doxorubicin, CellTiter-Glo luminescence; at 10 µM; stronger effect = higher value. On the technique in general: ATP-based viability assays read luminescence as a measure of living cells.
A short description of test [4]: growth suppression of beta-catenin knockout HCT116, pilot screen, human colon tumor cells (AID 823;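 active = cell viability at or below a set limit in both duplicate runs, the limit being the all-compound median minus 4 SD, cut at about 23% in these data, passing the limit was not always enough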;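 note: 0% = wells killed by 20 µM Hyamine and 100% = untreated DMSO cell wells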). As to conditions: CellTiter-Glo, 60 h, at 10 µM, stronger effect = lower value.
Test [5] in a line: growth suppression of PTEN-deleted HCT116, pilot screen, cell-based, HCT116 clonal line, CellTiter-Glo (AID 824;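 active = viability at or below 27.92% in each of two runs, the all-compound median minus 4 SD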;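 note: 0% = 20 µM Hyamine control and 100% = vehicle cell control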). The settings on record: 60 h, at 10 µM, stronger effect = lower value.
Test [6] can be described thus: inhibitors of the yeast RAM network, pilot screen, dse1pr::URA3 reporter, 5-FOA selection (AID 869;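 active = inhibition over a set limit, the all-compound mean plus 3 SD, in both replicate runs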;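 note: 0% = DMSO wells with no growth and 100% = 10 µM 1-NA-PP1 with full growth; RAM network block rescues cells from 5-FOA so hits raise OD615 growth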). As to conditions: S. cerevisiae dse1pr::URA3 5-FOA growth, OD615, 2 d; at 10 µM; stronger effect = higher value; strain carries analog-sensitive mutant Cbk1 kinase.
Test [7] can be described thus: RAM signaling pathway blockade in yeast – S. cerevisiae, Pdr1DBD-CYC8 efflux-inhibited sensitized strain, primary screen (AID 1298).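 Note: 0% = DMSO untreated cells without growth and 100% = 10 µM 1-NA-PP1 full growth; higher means more yeast growth rescued from 5-FOA killing.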 The settings on record: S. cerevisiae cbk1-as DSE1-URA3 strain, 5-FOA growth OD615, 2 d; at 50 µM; stronger effect = higher value.

The term viability denotes a read-out of living cells in per cent, often relative to untreated cells. By inhibition is commonly meant the relative decrease from the control value, in per cent. Regarding `CCc1nnc(SCc2ccc(OC)c(Br)c2)n1N`, the growth inhibition was 6.13% in test [1] and -2.06% in test [2]. For the same compound, in test [3], the viability increase was -0.5%. Besides, the results for the viability in test [4] and in test [5] were 104% and 98.9%, respectively. Moreover, the inhibition in test [6] is 0.21%. The RAM network inhibition in test [7] is 2.41%.
Take `COc1cc(C)c(N(C(C)=O)c2ccccc2)c(C)c1`: the growth inhibition in test [1] is -10.7%; in test [2], -17.4%. Moreover, the viability increase in test [3] is -0.85%. Moreover, the viability in test [4] was 92.2%; in test [5] it was 87.3%. In addition, the inhibition in test [6] is 1.97%. Moreover, the RAM network inhibition in test [7] is 5.22%.
As for `O=C(CSc1nnc(Cn2c(=O)sc3ccccc32)n1-c1ccccc1)N1CCCCCC1`, the growth inhibition in test [1] was -11.3%; in test [2] it was -4.95%. In addition, the viability increase in test [3] was -2.95%. Further, the viability in test [4] was 91.7%; in test [5], 81.7%. For the same compound, the inhibition in test [6] was 2.22%. In test [7], the RAM network inhibition was 6.65%.
As to `CC(=O)N(c1c(C)n(C)n(-c2ccccc2)c1=O)C1(C(=O)NC2CCCC2)CCCCC1`, the figures for the growth inhibition in test [1] and in test [2] were -1.1% and -19%, respectively. Further, in test [3], the viability increase is -1.56%. In addition, the viability in test [4] is 95.1%; in test [5], 95.8%. In addition, the inhibition in test [6] is 0.27%. Further, the RAM network inhibition in test [7] is -1.24%.
Take `CC(=O)N1C(C(=O)O)CSC1c1ccc(C)cc1` (stereo unspecified): the growth inhibition in test [1] was 4.69%; in test [2] it was 8.76%. Besides, the viability increase in test [3] was -0.04%. Further, the viability in test [4] was 95.3%; in test [5], 95.6%. In test [6], the inhibition was -0.43%. The RAM network inhibition in test [7] was -1.41%.
With `CCCc1ccc(-c2ccc(C(=O)O)cc2)nc1`, the growth inhibition is 8.77% in test [1] and 5.22% in test [2]. The viability increase in test [3] was -3.24%. For the same compound, the results for the viability in test [4] and in test [5] were 101% and 95.9%, respectively. In addition, the inhibition in test [6] is -0.425%. The RAM network inhibition in test [7] was -2.78%.
Turning to `CC(=O)CC(=O)Nc1cccc2c1CCCC2`, the growth inhibition in test [1] was -1.4%; in test [2] it was -1.66%. Besides, in test [3], the viability increase was -1.76%. Also, the results for the viability in test [4] and in test [5] were 92.6% and 91.5%, respectively. Besides, the inhibition in test [6] was -0.665%. Besides, the RAM network inhibition in test [7] is 1.72%.
Regarding `CCSc1nnc(NC(=O)c2c(-c3ccccc3Cl)noc2C)s1`, the growth inhibition in test [1] is 0.595%; in test [2], 2.59%. In test [3], the viability increase was -1.87%. Moreover, the values for the viability in test [4] and in test [5] were 97.8% and 88.2%, respectively. In test [6], the inhibition was 1.04%. Besides, the RAM network inhibition in test [7] was 8.79%.
Regarding `CCN1CCN(CCNC(=O)CS(=O)(=O)Cc2nc(-c3ccc(C)cc3)oc2C)CC1`, the growth inhibition in test [1] was -13.7%; in test [2], -28.7%. In addition, the viability increase in test [3] is 0.44%. Also, the viability was 87.2% in test [4] and 93.7% in test [5]. For the same compound, the inhibition in test [6] was 0.22%. Further, the RAM network inhibition in test [7] was 3.16%.
For `Cc1nn(C)c(C)c1S(=O)(=O)N(CC(=O)Nc1nccs1)c1ccc(C(C)C)cc1`, the growth inhibition in test [1] was -0.91%; in test [2], -7.29%. The viability increase in test [3] was -4.04%. The values for the viability in test [4] and in test [5] were 99% and 90.5%, respectively. Also, in test [6], the inhibition was 2.3%. Also, the RAM network inhibition in test [7] was 2.72%.
Consider `O=C(c1ccccc1NS(=O)(=O)c1cccs1)N1CCCC1`, for which the growth inhibition in test [1] was -1.34%; in test [2] it was 3.17%. Moreover, in test [3], the viability increase was -0.63%. For the same compound, the viability was 93.1% in test [4] and 94.1% in test [5]. Moreover, the inhibition in test [6] is 1.84%. In addition, the RAM network inhibition in test [7] was 1.28%.
With `Cc1ccnc(SCC(=O)O)n1`, the growth inhibition is -0.18% in test [1] and -10.8% in test [2]. Also, the viability increase in test [3] is -1.15%. In addition, the viability in test [4] and in test [5] was 101% each time. For the same compound, the inhibition in test [6] was 1.29%. In addition, the RAM network inhibition in test [7] was 1.08%.
On to `Cc1cccc(NS(=O)(=O)c2ccccc2)n1`, for which the growth inhibition was -4.51% in test [1] and 11.2% in test [2]. Besides, the viability increase in test [3] is 2.49%. The viability is 106% in test [4] and 104% in test [5]. For the same compound, the inhibition in test [6] is 0.75%. For the same compound, the RAM network inhibition in test [7] was 0.26%.
Regarding `COCCn1c(=O)[nH]c2cc(C(=O)NC3CCCCCC3)ccc2c1=O`, the growth inhibition in test [1] was -17.4%; in test [2] it was -10.9%. In test [3], the viability increase is -3.33%. Also, the viability in test [4] is 93.7%; in test [5], 87.6%. Besides, in test [6], the inhibition was 6.66% (active). For the same compound, the RAM network inhibition in test [7] was 4.43%.
For the compound `CC(C)NS(=O)(=O)c1ccc(CCC(=O)NCc2cccnc2)cc1`, the figures for the growth inhibition in test [1] and in test [2] were 2.32% and -6.38%, respectively. Also, the viability increase in test [3] was -0.9%. Further, the viability in test [4] was 88%; in test [5], 92.5%. Besides, the inhibition in test [6] is 1.33%. Besides, the RAM network inhibition in test [7] was 1.08%.
For `CC1CN(C2CC(C)(C)NC(C)(C)C2)CCC1=O` (stereo unspecified), the growth inhibition in test [1] was -5.84%; in test [2] it was -0.43%. Besides, in test [3], the viability increase is 1.05%. The viability in test [4] was 96.7%; in test [5] it was 100%. The inhibition in test [6] is -0.505%. Moreover, the RAM network inhibition in test [7] is 5.32%.
For `Cc1cc(C)n(-c2ncc(-c3ccccc3)nn2)n1`, the values for the growth inhibition in test [1] and in test [2] were -2.83% and 29.2%, respectively. Besides, in test [3], the viability increase was -0.89%. Also, the viability in test [4] and in test [5] was 105% in each case. Besides, the inhibition in test [6] is 0.43%. For the same compound, the RAM network inhibition in test [7] is 2.61%.
With `O=C(Cn1cc2c(n1)CCCCC2)N1CCCCC1`, the results for the growth inhibition in test [1] and in test [2] were -4.8% and -5.9%, respectively. The viability increase in test [3] was -0.82%. Besides, the viability in test [4] is 98.5%; in test [5] it was 92.4%. Also, the inhibition in test [6] is 1.23%. In addition, the RAM network inhibition in test [7] was -2.24%.
